The source made the active and inactive calls. The calls are words filed in the database; no cut-off is given here.
Key:
MIA PaCa-2 [1] = assay: (§1) Cytotoxicity against human MIAPaCa2 cells harboring K-Ras mutant oncogene after 48 hrs by fluorescence assay; type: functional, cell-based
In short: (§2)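 Cells from ATCC, kept at 37°C in 5% CO2 to about 80% confluence, trypsinized and plated at 1×10^4 cells/well in medium with 5% FBS. Treated with PCAIs 0–20 μM for 48 h. Viability by resazurin (0.02% in Dulbecco PBS, 20 μL added), fluorescence read after 2 h at ex 560/em 590 nm. EC50 by nonlinear regression of concentration-response.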

[2] = as §1; type: functional, cell-based; conditions: MIA PaCa-2, 48 h; in short: as §2
Homo sapiens = organism: Homo sapiens; assay: (§3) Inhibition of PMPMEase (unknown origin) using RD-PNB as substrate incubated for 15 mins prior to substrate addition measured after 2 hrs by RP-HPLC analysis
In short: (§4)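 Enzyme (1 μg) preincubated 15 min with inhibitor (1–1000 μM, dissolved in water), then RD-PNB (1 mM, in DMSO) added. Incubated 2 h at 37°C in 100 mM Tris-HCl pH 7.4, stopped with methanol, centrifuged. Supernatant analysed by RP-HPLC with UV detection at 260 nm. IC50 by nonlinear regression; Ki derived from previously reported RD-PNB kinetics.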

[3] = as §3; parameters: species or system Homo sapiens; in short: as §4
BXPC-3 [4] = assay: (§5) Cytotoxicity against human BxPC3 cells after 48 hrs by fluorescence assay; type: functional, cell-based; in short: as §2
[5] = as §5; type: functional, cell-based; conditions: BXPC-3, 48 h; in short: as §2
[6] = Lipophilicity, log D of the compound; type: physicochemical; conditions: octanol/water
MIA PaCa-2 [7] = assay: Cytotoxicity against human MIAPaCa2 cells harboring K-Ras mutant oncogene at 20 uM after 24 to 72 hrs by fluorescence assay; type: functional, cell-based
In short: (§6)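 Same viability method: cells plated at 1×10^4 cells/well in 5% FBS medium, exposed to 20 μM PCAI for 24, 48 and 72 h. Resazurin (0.02% in Dulbecco PBS) added, fluorescence ex 560/em 590 nm read 2 h later.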

BXPC-3 [8] = assay: Cytotoxicity against human BxPC3 cells at 20 uM after 24 to 72 hrs by fluorescence assay; type: functional, cell-based; in short: as §6
MIA PaCa-2 [9] = assay: Induction of apoptosis in human MIAPaCa2 cells harboring K-Ras mutant oncogene assessed as early apoptotic cells at 2 uM after 48 hrs by acridine orange/ethidium bromide staining-based fluorescence microscopy; type: functional, cell-based
In short: (§7)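 5×10^4 MIA PaCa-2 cells cultured in chamber slide wells and treated 48 h at 0.5, 1 and 2 μM in 5% FBS. Stained with acridine orange/ethidium bromide (10 μg/mL). Imaged by fluorescence microscopy (x40 objective, 480/30 nm excitation). Green intact nuclei scored as viable; bright green fragmented nuclei as early apoptotic; orange-red condensed nuclei as apoptotic.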

MIA PaCa-2 [10] = assay: Induction of apoptosis in human MIAPaCa2 cells harboring K-Ras mutant oncogene at 0.5 to 2 uM after 48 hrs by acridine orange/ethidium bromide staining-based fluorescence microscopy; type: functional, cell-based; in short: as §7
MIA PaCa-2 [11] = assay: Induction of apoptosis in human MIAPaCa2 cells harboring K-Ras mutant oncogene assessed as viable cells at 1 uM after 48 hrs by acridine orange/ethidium bromide staining-based fluorescence microscopy; type: functional, cell-based; in short: as §7

| Activity (Homo sapiens) | Ki [3] | logD [6] | SMILES | Activity (MIA PaCa-2 [1]) | EC50 [2] | Activity (BXPC-3 [4]) | EC50 [5] | Activity (MIA PaCa-2 [7]) | Activity (BXPC-3 [8]) | Activity (MIA PaCa-2 [9]) | Activity (MIA PaCa-2 [10]) | Activity (MIA PaCa-2 [11]) |
| --- | --- | --- | --- | --- | --- | --- | --- | --- | --- | --- | --- | --- |
| Dose-dependent effect | 16.9 µM | 4.99 | CC(C)=CCC/C(C)=C/CC/C(C)=C/CSC[C@H](NC(=O)CCCCCN1CCN(C)CC1)C(=O)NC1CCCCC1 | Dose-dependent effect | 5.9 µM | Dose-dependent effect | 12 µM | – | – | – | – | – |
| – | – | 6.03 | CC(C)=CCC/C(C)=C/CC/C(C)=C/CSc1ccccc1C(N)=O | – | > 20 µM | – | > 20 µM | inactive | inactive | – | – | – |
| Dose-dependent effect | 17.5 µM | 3.15 | CC(C)=CCC/C(C)=C/CC/C(C)=C/CSC[C@H](NC(=O)CCCCCN1CCCC1)C(=O)NC1CC1 | Dose-dependent effect | > 20 µM | Dose-dependent effect | > 20 µM | – | – | – | – | – |
| Dose-dependent effect | 11 µM | 3.76 | CC(C)=CCC/C(C)=C/CC/C(C)=C/CSC[C@H](NC(=O)CCCCCN1CCCC1)C(=O)N1CCCCC1 | Dose-dependent effect | 12.4 µM | Dose-dependent effect | 8.7 µM | – | – | – | – | – |
| Dose-dependent effect | 15.2 µM | 5.88 | CC(C)=CCC/C(C)=C/CC/C(C)=C/CSC[C@H](NC(=O)CCCCCN1CCN(C)CC1)C(=O)NC1CCCCCCC1 | Dose-dependent effect | 2.5 µM | Dose-dependent effect | 7.5 µM | – | – | Active | Active | inactive |
| Dose-dependent effect | 11.6 µM | 4.93 | CC(C)=CCC/C(C)=C/CC/C(C)=C/CSC[C@H](NC(=O)CCCCCN1CCCC1)C(=O)NC1CCCCCC1 | Dose-dependent effect | 6.8 µM | Dose-dependent effect | 5.8 µM | – | – | – | – | – |
| Dose-dependent effect | 10.1 µM | 4.55 | CC(C)=CCC/C(C)=C/CC/C(C)=C/CSC[C@H](NC(=O)CCCCCN1CCN(C)CC1)C(=O)NC1CCCC1 | Dose-dependent effect | 10.9 µM | Dose-dependent effect | > 20 µM | – | – | – | – | – |
| Dose-dependent effect | 11.9 µM | 5.37 | CC(C)=CCC/C(C)=C/CC/C(C)=C/CSC[C@H](NC(=O)CCCCCN1CCCC1)C(=O)NC1CCCCCCC1 | Dose-dependent effect | 1.9 µM | Dose-dependent effect | 4 µM | – | – | – | – | – |
| Dose-dependent effect | 17.6 µM | 5.44 | CC(C)=CCC/C(C)=C/CC/C(C)=C/CSC[C@H](NC(=O)CCCCCN1CCN(C)CC1)C(=O)NC1CCCCCC1 | Dose-dependent effect | 2.7 µM | Dose-dependent effect | 6.2 µM | – | – | – | – | – |
| Dose-dependent effect | 3.7 µM | 4.04 | CC(C)=CCC/C(C)=C/CC/C(C)=C/CSC[C@H](NC(=O)CCCCCN1CCCC1)C(=O)NC1CCCC1 | Dose-dependent effect | 3.2 µM | Dose-dependent effect | 6.8 µM | – | – | – | – | – |
| Dose-dependent effect | 11.2 µM | 4.48 | CC(C)=CCC/C(C)=C/CC/C(C)=C/CSC[C@H](NC(=O)CCCCCN1CCCC1)C(=O)NC1CCCCC1 | Dose-dependent effect | 5.6 µM | Dose-dependent effect | 12.7 µM | – | – | – | – | – |
| Dose-dependent effect | 13.8 µM | 3.66 | CC(C)=CCC/C(C)=C/CC/C(C)=C/CSC[C@H](NC(=O)CCCCCN1CCN(C)CC1)C(=O)NC1CC1 | Dose-dependent effect | 10.4 µM | Dose-dependent effect | 6.3 µM | – | – | – | – | – |
| Dose-dependent effect | 20 µM | 3.82 | CC(C)=CCC/C(C)=C/CC/C(C)=C/CSC[C@H](NC(=O)CCCCCN1CCN(C)CC1)C(=O)N1CCCC1 | Dose-dependent effect | 6 µM | Dose-dependent effect | 3.2 µM | – | – | – | – | – |
| – | – | 3.43 | CC(C)=CCC/C(C)=C/CC/C(C)=C/CSc1ccccc1C(=O)O [SALIRASIB] | – | > 20 µM | – | > 20 µM | inactive | inactive | – | – | – |
| Dose-dependent effect | 9.7 µM | 3.31 | CC(C)=CCC/C(C)=C/CC/C(C)=C/CSC[C@H](NC(=O)CCCCCN1CCCC1)C(=O)N1CCCC1 | Dose-dependent effect | 10.8 µM | Dose-dependent effect | 6.5 µM | – | – | – | – | – |
| Dose-dependent effect | 13 µM | 4.27 | CC(C)=CCC/C(C)=C/CC/C(C)=C/CSC[C@H](NC(=O)CCCCCN1CCN(C)CC1)C(=O)N1CCCCC1 | Dose-dependent effect | 14.3 µM | Dose-dependent effect | 8.8 µM | – | – | – | – | – |
